Experimental findings from ChEMBL document CHEMBL2384906, “Biological activity, design, synthesis and structure activity relationship of some novel derivatives of curcumin containing sulfonamides” (Eur J Med Chem, 2013) are described below.

Molecules are shown by their SMILES. The source made the active and inactive calls. The rule behind the calls is not given here. Where only a bound is given, the exact number is not on record here.

For experiment [1], the system named is Escherichia coli. Description: Antimicrobial activity against Escherichia coli ATCC 35218 after 24 hrs by broth micro serial dilution method. It counts as functional. In short, it runs like this:
(§1)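 This was broth microdilution in autoclaved Mueller-Hinton broth. 150 µL of compound per well was serially diluted […], and 50 µL of test organism was added. Plates were incubated 24 h at 37 °C and optical density was read.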

Experiment [2] has as its system Escherichia coli. Description: Antimicrobial activity against Escherichia coli ATCC 35218 assessed as diameter of inhibition zone at 80 uM after 24 hrs by Kirby -Baur disc diffusion method. The format is functional. In short, it runs like this: (§2)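 Kirby-Bauer disc diffusion was used. Acetone stocks (160 µM) were serially doubled down to 80, 40 and 20 µM. 4 µL of each went onto 5 mm sterile paper discs, which were dried 30 min at 50 °C. Inoculum was 1.5 × 10⁸ CFU/mL diluted to 3 × 10² CFU/mL, and 50 µL was spread on Mueller-Hinton agar. After 24 h at 37 °C the inhibition-zone diameter was measured. Ciprofloxacin served as positive control.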
In general terms: Agar diffusion results depend on both activity and mobility in agar.

The test system of experiment [3] is Pseudomonas aeruginosa. The experiment can be described thus: Antimicrobial activity against Pseudomonas aeruginosa ATCC 15499 after 24 hrs by broth micro serial dilution method. The format is functional. The method in brief:
as §1

The subject of experiment [4] is Pseudomonas aeruginosa. The experiment can be described thus: Antimicrobial activity against Pseudomonas aeruginosa ATCC 15499 assessed as diameter of inhibition zone at 80 uM after 24 hrs by Kirby -Baur disc diffusion method. It counts as functional. In short, it runs like this: as §2
Experiment [5] has as its system Salmonella typhi. The experiment can be described thus: Antimicrobial activity against Salmonella typhi ATCC 23564 after 24 hrs by broth micro serial dilution method. The format is functional, Salmonella enterica subsp. enterica serovar Typhi.
Experiment [6] deals with Salmonella typhi. Description: Antimicrobial activity against Salmonella typhi ATCC 23564 assessed as diameter of inhibition zone at 80 uM after 24 hrs by Kirby -Baur disc diffusion method. The note with it: Salmonella enterica subsp. enterica serovar Typhi. The format is functional.
Experiment [7] concerns Bacillus cereus. Description: Antimicrobial activity against Bacillus cereus MTCC 7350 after 24 hrs by broth micro serial dilution method. It counts as functional. The method in brief: as §1
Experiment [8] relates to Bacillus cereus. The experiment can be described thus: Antimicrobial activity against Bacillus cereus MTCC 7350 assessed as diameter of inhibition zone at 80 uM after 24 hrs by Kirby -Baur disc diffusion method. The format is functional. The method in brief: as §2
Experiment [9] has as its system Staphylococcus aureus. Description: Antimicrobial activity against Staphylococcus aureus ATCC 11632 after 24 hrs by broth micro serial dilution method. The format is functional. The method in brief:
as §1

The subject of experiment [10] is Staphylococcus aureus. The experiment can be described thus: Antimicrobial activity against Staphylococcus aureus ATCC 11632 assessed as diameter of inhibition zone at 80 uM after 24 hrs by Kirby -Baur disc diffusion method. The format is functional. In short, it runs like this: as §2
The mark [11] stands for this setting: Salmonella enterica, ATCC 23564, 24 h.
[12] abbreviates: Salmonella enterica subsp. enterica serovar Typhi.

With `COc1ccc(NS(=O)(=O)c2ccc(N)cc2)nn1` [SULFAMETHOXYPYRIDAZINE], the MIC against Escherichia coli [1] (ATCC 35218, 24 h) is above 160 µM; in the experiment with Pseudomonas aeruginosa [3] (ATCC 15499, 24 h), above 160 µM; with Salmonella typhi [5] (setting [11]) it was above 160 µM; in the experiment on Bacillus cereus [7] (MTCC 7350, 24 h), above 160 µM; against Staphylococcus aureus [9] (ATCC 11632, 24 h), above 80 µM. The “diameter of the inhibition zone (DIZ)” value in the experiment on Escherichia coli [2], in the experiment with Pseudomonas aeruginosa [4], with Salmonella typhi [6], with Bacillus cereus [8] and in the experiment with Staphylococcus aureus [10] was “inactive” each time.

Turning to `Nc1ccc(S(=O)(=O)Nc2ccccn2)cc1` [SULFAPYRIDINE], in the experiment on Escherichia coli [1] (ATCC 35218, 24 h), the MIC is above 160 µM. The “diameter of the inhibition zone (DIZ)” value in the experiment on Escherichia coli [2], in the experiment with Pseudomonas aeruginosa [4], in the experiment with Salmonella typhi [6], in the experiment on Bacillus cereus [8] and in the experiment on Staphylococcus aureus [10] was “inactive” each time. In addition, the MIC entry in the experiment with Pseudomonas aeruginosa [3], in the experiment on Salmonella typhi [5] (setting [12]), in the experiment on Bacillus cereus [7] and with Staphylococcus aureus [9] was “inactive” throughout.

On to `Cc1cc(NS(=O)(=O)c2ccc(N)cc2)no1` [SULFAMETHOXAZOLE], for which the MIC is above 160 µM against Escherichia coli [1] (ATCC 35218, 24 h); above 160 µM in the experiment on Salmonella typhi [5] (setting [11]); above 160 µM in the experiment with Staphylococcus aureus [9] (ATCC 11632, 24 h). In addition, the “diameter of the inhibition zone (DIZ)” value in the experiment on Escherichia coli [2], in the experiment with Pseudomonas aeruginosa [4], in the experiment on Salmonella typhi [6], in the experiment on Bacillus cereus [8] and with Staphylococcus aureus [10] was “inactive” in each case. Also, the MIC result in the experiment with Pseudomonas aeruginosa [3] and in the experiment with Bacillus cereus [7] was “inactive” each time.

Take `Nc1ccc(S(N)(=O)=O)cc1`: the MIC entry with Escherichia coli [1], with Pseudomonas aeruginosa [3], in the experiment on Salmonella typhi [5] (setting [12]), in the experiment on Bacillus cereus [7] and in the experiment on Staphylococcus aureus [9] was “inactive” each time. The “diameter of the inhibition zone (DIZ)” value with Escherichia coli [2], in the experiment with Pseudomonas aeruginosa [4], in the experiment with Salmonella typhi [6], in the experiment with Bacillus cereus [8] and with Staphylococcus aureus [10] was “inactive” each time.

Broadly, the MIC is the lowest concentration found to suppress growth.
